Measured values from ChEMBL document CHEMBL3286218, “Structure-activity relationship studies of N-methylated and N-hydroxylated spider polyamine toxins as inhibitors of ionotropic glutamate receptors” (J Med Chem, 2014).

How the values were obtained:
Format in all cases: cell-based
[1] = target: Glutamate NMDA receptor; Grin1/Grin2a (Rattus norvegicus) (UniProt P35439+Q00959); experiment: Inhibition of rat recombinant GluN1/2A expressed in Xenopus oocytes assessed as inhibition of glutamate/glycine-evoked channel current at 100 nM at holding potential of -80 mV by two-electrode voltage clamp technique
Method in brief: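 Single-concentration screen at 100 nM on oocytes expressing GluN1/2A (1:10 cRNA ratio), two-electrode clamp at −80 mV, rt, in frog Ringer's. Percent inhibition of current evoked by 100 μM L-glutamate plus 100 μM glycine, with compound bath-applied in Ringer's.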

[2] = target: Glutamate NMDA receptor; Grin1/Grin2a (Rattus norvegicus, UniProt P35439+Q00959); experiment: Inhibition of rat recombinant GluN1/2A expressed in Xenopus oocytes assessed as inhibition of glutamate/glycine-evoked channel current at holding potential of -80 mV by two-electrode voltage clamp technique
Method in brief: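 Oocytes were injected with GluN1/N2A cRNA at a 1:10 ratio (25 nL at 0.5 ng/nL), incubated at 17 °C in Barth's medium with gentamicin, and recorded after 2−4 days. Clamp at −80 mV, rt, in frog Ringer's (BaCl₂, pH 7.6). Increasing antagonist was co-applied with 100 μM L-glutamate plus 100 μM glycine. IC50 came from a Hill fit over 3−8 oocytes.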

[3] = target: Glutamate receptor 1 (Rattus norvegicus, UniProt P19490); experiment: Inhibition of rat recombinant GluA1 expressed in Xenopus oocytes assessed as inhibition of glutamate-induced channel current at holding potential of -80 mV by two-electrode voltage clamp technique
Method in brief: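 GluA1_i cRNA (25 nL at 1 ng/nL) injected into collagenase-treated oocytes, kept at 17 °C in Barth's medium (pH 7.4) with gentamicin, recorded 2−4 days later. Held at −80 mV, rt, superfused with frog Ringer's (BaCl₂, pH 7.6). Antagonist co-applied with 300 μM L-glutamate at rising concentrations. Curves from 3−8 oocytes fitted to a Hill equation for IC50.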

[4] = target: Glutamate receptor 1 (Rattus norvegicus) (UniProt P19490); experiment: Inhibition of rat recombinant GluA1 expressed in Xenopus oocytes assessed as inhibition of glutamate-induced channel current at 100 nM at holding potential of -80 mV by two-electrode voltage clamp technique
Method in brief: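 Xenopus oocytes injected with GluA1_i cRNA (25 nL of 1 ng/nL), kept 2–4 days at 17 °C in Barth's medium with gentamicin. Two-electrode voltage clamp at room temperature in superfused frog Ringer's (Ba2+-containing, pH 7.6). Current evoked by 300 μM L-glutamate; test compound at 100 nM added by bath, co-applied with agonist. Percent inhibition of the evoked current recorded.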

[5] = organism: Rattus norvegicus; experiment: Selectivity ratio of IC50 for rat recombinant GluN1/2A expressed in Xenopus oocytes to IC50 for rat recombinant GluA1 expressed in Xenopus oocytes

Chain of Glutamate receptor 1 (P19490 whole entry, the tested form may be a part): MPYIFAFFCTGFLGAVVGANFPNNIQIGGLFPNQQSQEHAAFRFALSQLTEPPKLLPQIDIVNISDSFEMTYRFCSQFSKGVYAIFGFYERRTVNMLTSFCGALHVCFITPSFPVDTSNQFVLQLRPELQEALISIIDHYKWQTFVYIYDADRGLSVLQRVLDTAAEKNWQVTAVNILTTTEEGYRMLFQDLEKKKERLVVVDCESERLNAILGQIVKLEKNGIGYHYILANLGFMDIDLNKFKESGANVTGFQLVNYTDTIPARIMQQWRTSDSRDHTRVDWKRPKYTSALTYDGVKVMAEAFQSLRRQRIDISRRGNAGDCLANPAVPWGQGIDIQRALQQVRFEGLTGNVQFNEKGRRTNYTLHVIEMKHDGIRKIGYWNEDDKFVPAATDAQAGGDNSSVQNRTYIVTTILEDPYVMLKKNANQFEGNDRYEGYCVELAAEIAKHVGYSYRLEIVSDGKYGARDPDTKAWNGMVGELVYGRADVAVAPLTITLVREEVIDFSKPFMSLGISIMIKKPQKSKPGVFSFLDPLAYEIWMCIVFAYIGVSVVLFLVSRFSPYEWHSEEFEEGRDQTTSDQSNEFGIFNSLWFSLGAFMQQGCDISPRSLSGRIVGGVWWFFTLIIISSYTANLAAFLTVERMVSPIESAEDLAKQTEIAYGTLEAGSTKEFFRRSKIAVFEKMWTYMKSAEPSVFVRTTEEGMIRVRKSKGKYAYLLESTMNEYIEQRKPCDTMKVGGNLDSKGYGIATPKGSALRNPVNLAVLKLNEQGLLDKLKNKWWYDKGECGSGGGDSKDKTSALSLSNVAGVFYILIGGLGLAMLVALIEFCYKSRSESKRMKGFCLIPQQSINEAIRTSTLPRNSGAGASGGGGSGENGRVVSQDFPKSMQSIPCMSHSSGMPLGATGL
Chain of Glutamate receptor 1 (Rattus norvegicus) (P19490 whole entry, the tested form may be a part): as above

NCCCNCCCCNCCCNCCCN(O)CCCNC(=O)Cc1c[nH]c2ccccc12
inhibition [1]: > 90% | IC50 [2]: 12 nM | IC50 [3]: 11 nM

CN(CCCC[C@H](N)C(=O)NCCCCCNC(=O)[C@H](CC(N)=O)NC(=O)Cc1c[nH]c2cccc(O)c12)CCCNC(=O)[C@@H](N)CCCNC(=N)N
inhibition [4]: > 40% | inhibition [1]: < 20% | IC50 [2]: 1630 nM | IC50 [3]: 52 nM

NCCCNCCCCNCCCNCCCN(O)CCCNC(=O)Cc1c[nH]c2cccc(O)c12
inhibition [1]: > 90%

C[N+](C)(CCCC[C@H](N)C(=O)NCCCCCNC(=O)[C@H](CC(N)=O)NC(=O)Cc1c[nH]c2cccc(O)c12)CCCNC(=O)[C@@H](N)CCCNC(=N)N
inhibition [4]: > 40% | inhibition [1]: < 20% | IC50 [2]: 3850 nM | IC50 [3]: 123 nM

NCCCNCCCCNCCCNCCCNCCCNC(=O)Cc1c[nH]c2cccc(O)c12
inhibition [1]: > 90%

CN(CCCC[C@H](N)C(=O)NCCCCCNC(=O)[C@H](CC(N)=O)NC(=O)Cc1c[nH]c2ccccc12)CCCNC(=O)[C@@H](N)CCCNC(=N)N
inhibition [4]: > 40% | inhibition [1]: < 20%

N=C(N)NCCC[C@H](N)C(=O)NCCCNCCCC[C@H](N)C(=O)NCCCCCNC(=O)[C@H](CC(N)=O)NC(=O)Cc1c[nH]c2cccc(O)c12
inhibition [4]: 84% | inhibition [1]: < 20% | IC50 [2]: 387 nM | IC50 [3]: 15 nM | Ratio IC50 [5]: 26

C[N+](C)(CCCC[C@H](N)C(=O)NCCCCCNC(=O)[C@H](CC(N)=O)NC(=O)Cc1c[nH]c2ccccc12)CCCNC(=O)[C@@H](N)CCCNC(=N)N
inhibition [4]: > 40% | inhibition [1]: < 20%

N=C(N)NCCC[C@H](N)C(=O)NCCCNCCCC[C@H](N)C(=O)NCCCCCNC(=O)[C@H](CC(N)=O)NC(=O)Cc1c[nH]c2ccccc12
inhibition [4]: 81% | inhibition [1]: < 20%

NCCCNCCCCNCCCNCCCNCCCNC(=O)Cc1c[nH]c2ccccc12
inhibition [1]: > 90%

NCCCNCCCCNCCCNCCCNCCCNC(=O)Cc1ccc(O)cc1O
inhibition [1]: > 90%
